Measurements reported in ChEMBL document CHEMBL3259573, “Optimization of 2-(3-(arylalkyl amino carbonyl) phenyl)-3-(2-methoxyphenyl)-4-thiazolidinone derivatives as potent antitumor growth and metastasis agents” (Eur J Med Chem, 2014).
Calls of active or inactive are those of the source. The calls are words filed in the database; no cut-off is given here.

Tests used:
[1] = test system: A549; experiment: Antiproliferative activity against human A549 cells after 48 hrs by sulforhodamine B assay; format: functional, cell-based; settings: A549, 48 h
Procedure, shortened: (§1)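 Cells kept in RPMI 1640 at 37 °C, 5% CO₂, and seeded 24 h before treatment, with DMSO as control. After 48 h, fixed with cold 50% TCA 1 h at 4 °C and stained with 0.4% SRB in 1% acetic acid for 10 min. Washed five times with 1% acetic acid, dye solubilized in 10 mM Tris base, OD read at 515 nm.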

[2] = test system: MDA-MB-231; experiment: Antiproliferative activity against human MDA-MB-231 cells after 48 hrs by sulforhodamine B assay; format: functional, cell-based; settings: MDA-MB-231, 48 h; procedure, shortened: as §1
[3] = test system: MDA-MB-231; experiment: Antimetastatic activity against human MDA-MB-231 cells assessed as inhibition of cell migration after 24 hrs by wound healing assay; format: functional, cell-based; settings: for IC50: MDA-MB-231, 24 h
Procedure, shortened: (§2)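 Cells grown at 37 °C in complete RPMI 1640 to 80–90% confluence, then serum-starved 12 h. Monolayer scraped with pipette tip, washed twice with PBS, refed complete RPMI 1640 with compound (0.5 or 0.05 uM per legend). Incubated 24 h at 37 °C, then fixed and photographed. Migrated cells counted manually, inhibition expressed relative to untreated (100%). Three independent experiments, 95% CI.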

[4] = test system: MDA-MB-231; experiment: Antimetastatic activity against human MDA-MB-231 cells assessed as inhibition of cell migration at 0.5 uM after 24 hrs by wound healing assay; format: functional, cell-based; procedure, shortened: as §2
[5] = test system: MDA-MB-231; experiment: Antimetastatic activity against human MDA-MB-231 cells assessed as inhibition of cell migration after 10 to 12 hrs by transwell assay; format: functional, cell-based
Procedure, shortened: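 MDA-MB-231 cells (5 × 10⁴) in serum-free medium placed in upper chamber, 10% FBS medium below; compound at fixed concentrations in both chambers. Migration approximately 10 h (legend says 12 h). Non-migrated cells swabbed off, migrated cells fixed in paraformaldehyde 1 h, stained 0.1% crystal violet, counted in 7–8 random fields. Three independent experiments, means with 95% confidence intervals.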

[6] = test system: MDA-MB-231; experiment: Induction of apoptosis in human MDA-MB-231 cells at 0.1 to 1 uM after 48 hrs by annexin V-FITC and propidium iodide staining-based flow cytometric analysis; format: functional, cell-based
Procedure, shortened: (§3)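 Treatment 48 h. Cells washed with cold PBS, resuspended in binding buffer, stained with Annexin V-FITC/PI 15 min. 10,000 stained cells per sample analyzed by flow cytometry.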

[7] = test system: A549; experiment: Cell cycle arrest in human A549 cells assessed as accumulation at G2/M phase at 1 uM by propidium iodide staining-based FACS analysis relative to control; format: functional
[8] = test system: A549; experiment: Induction of apoptosis in human A549 cells at 0.1 to 1 uM after 48 hrs by annexin V-FITC and propidium iodide staining-based flow cytometric analysis; format: functional, cell-based; procedure, shortened: as §3
[9] = test system: MDA-MB-231; experiment: Antimetastatic activity against luciferase-labeled human MDA-MB-231 cells xenografted in nude mouse assessed as reduction in photon flux in lungs at 5 mg/kg/day, ip administered 1 week prior to tumor implantation measured after 21 days by bioluminescence assay relative to control; format: functional; design: scale not given: the % may be the effect or the level left; settings: route intraperitoneal
Procedure, shortened: (§4)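 Nude mice randomized into 3 groups (n = 6) and given DMSO or compound at 1.0 or 5.0 mg/kg/day by intraperitoneal injection. Dosing started one week before tail-vein injection of 1 × 10⁶ firefly luciferase-expressing MDA-MB-231 cells in PBS and continued 21 days. Lung metastasis read by bioluminescence photon flux; survival by Kaplan–Meier analysis.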

[10] = test system: Mus musculus; experiment: Toxicity in nude mouse xenografted with luciferase-labeled human MDA-MB-231 cells assessed as change in body weight at 1 to 5 mg/kg/day, ip administered 1 week prior to tumor implantation measured after 21 days; format: organism-based; design: route intraperitoneal; settings: in vivo, 504 h
[11] = test system: A549; experiment: Antitumor activity against human A549 cells xenografted in nude mouse assessed as reduction in tumor volume at 5 to 10 mg/kg/day, ip for 28 days; format: functional, organism-based
[12] = test system: A549; experiment: Antitumor activity against human A549 cells xenografted in nude mouse assessed as reduction in tumor weight at 5 to 10 mg/kg/day, ip for 28 days; format: functional, organism-based
[13] = test system: MDA-MB-231; experiment: Antimetastatic activity against luciferase-labeled human MDA-MB-231 cells xenografted in ip dosed nude mouse assessed as reduction in development of lung metastasis administered 1 week prior to tumor implantation measured after 21 days by bioluminescence assay; format: functional, organism-based; procedure, shortened: as §4
[14] = test system: MDA-MB-231; experiment: Antimetastatic activity against luciferase-labeled human MDA-MB-231 cells xenografted in nude mouse assessed as increase in mouse survival at 1 to 5 mg/kg/day, ip administered 1 week prior to tumor implantation measured after 21 days; format: functional, organism-based; procedure, shortened: as §4
[15] = test system: MDA-MB-231; experiment: Antimetastatic activity against luciferase-labeled human MDA-MB-231 cells xenografted in nude mouse assessed as reduction in development of lung metastasis at 1 to 5 mg/kg/day, ip administered 1 week prior to tumor implantation measured after 21 days by bioluminescence assay; format: functional, organism-based; settings: TDE = time-dependent effect; procedure, shortened: as §4
[16] = test system: MDA-MB-231; experiment: Cell cycle arrest in human MDA-MB-231 cells assessed as accumulation at G2/M phase at 1 uM by propidium iodide staining-based FACS analysis relative to control; format: functional
[17] = test system: Mus musculus; experiment: Toxicity in nude mouse xenografted with human A549 cells assessed as change in body weight at 5 to 10 mg/kg/day, ip for 28 days; format: organism-based; design: route intraperitoneal; settings: in vivo, 672 h

## COc1ccccc1N1C(=O)CSC1c1ccc2ccccc2n1 (stereo not drawn)
[1]
  IC50: > 50 µM
[2]
  IC50: > 50 µM

## COc1ccccc1N1C(=O)CSC1c1cccc(C(=O)NCCc2ccc(F)cc2)c1 (stereo not drawn)
[1]
  IC50: 0.47 µM
[2]
  IC50: 1.36 µM

## COc1ccccc1N1C(=O)CSC1c1cccc(C(=O)NCc2ccccc2)c1 (stereo not drawn)
[1]
  IC50: 5.06 µM
[2]
  IC50: > 25 µM

## O=C1CSC(c2cccc(Br)c2)N1c1nccs1 (stereo not drawn)
[1]
  IC50: > 50 µM
[2]
  IC50: > 50 µM

## O=C1CSC(c2cccc(Br)c2)N1c1ncccn1 (stereo not drawn)
[1]
  IC50: > 50 µM
[2]
  IC50: > 50 µM

## COc1ccccc1N1C(=O)CSC1c1ccccc1Br (stereo not drawn)
[1]
  IC50: 31.5 µM
[2]
  IC50: > 50 µM

## COc1ccccc1N1C(=O)CSC1c1cccc(C(=O)Nc2ccccc2)c1 (stereo not drawn)
[1]
  IC50: > 25 µM
[2]
  IC50: > 25 µM

## COc1ccccc1N1C(=O)CSC1c1cccc(C(=O)NCCc2ccccc2)c1 (stereo not drawn)
[3]
  inhibition: Active
[1]
  IC50: 0.96 µM
[2]
  IC50: > 25 µM

## COc1ccccc1N1C(=O)CSC1Cc1ccccc1 (stereo not drawn)
[1]
  IC50: > 50 µM
[2]
  IC50: > 50 µM

## COc1ccccc1N1C(=O)CSC1c1cccc(C(=O)O)c1 (stereo not drawn)
[1]
  IC50: > 50 µM
[2]
  IC50: > 50 µM

## COc1ccc(N2C(=O)CSC2c2cccc(Br)c2)c(OC)c1 (stereo not drawn)
[1]
  IC50: 14.8 µM
[2]
  IC50: 17.1 µM

## O=C1CSC(c2cccc(Br)c2)N1c1cccc([N+](=O)[O-])c1 (stereo not drawn)
[1]
  IC50: 43.7 µM
[2]
  IC50: > 50 µM

## O=C1CSC(c2cccc(Br)c2)N1c1cccc(O)c1 (stereo not drawn)
[1]
  IC50: 37.1 µM
[2]
  IC50: 17.7 µM

## O=C1CSC(c2cccc(Br)c2)N1CCc1ccccc1 (stereo not drawn)
[1]
  IC50: 20.7 µM
[2]
  IC50: > 50 µM

## O=C1CSC(c2cccc(Br)c2)N1c1cc(Cl)ccc1O (stereo not drawn)
[4]
  inhibition: inactive
[1]
  IC50: 9.95 µM
[2]
  IC50: 27 µM

## COc1ccccc1N1C(=O)CSC1c1cccc(Br)c1 (stereo not drawn)
[1]
  IC50: 1.87 µM
[2]
  IC50: 4.52 µM

## CCOc1ccc(N2C(=O)CSC2c2cccc(Br)c2)cc1 (stereo not drawn)
[1]
  IC50: 8.98 µM
[2]
  IC50: 18 µM

## COc1ccccc1N1C(=O)CSC1c1cccc([N+](=O)[O-])c1 (stereo not drawn)
[1]
  IC50: 11.3 µM
[2]
  IC50: 43 µM

## CNc1ccccc1N1C(=O)CSC1c1cccc(Br)c1 (stereo not drawn)
[1]
  IC50: 22.6 µM
[2]
  IC50: > 50 µM

## COc1ccccc1N1C(=O)CSC1c1cccc(Cl)c1 (stereo not drawn)
[1]
  IC50: 8.18 µM
[2]
  IC50: 13.9 µM

## COc1ccccc1N1C(=O)CSC1c1cccc(C(=O)NCCCc2ccccc2)c1 (stereo not drawn)
[1]
  IC50: 31.6 µM
[2]
  IC50: 12.3 µM

## COc1ccccc1N1C(=O)CSC1c1cccc(C(=O)NCCc2ccc(O)cc2)c1 (stereo not drawn)
[3]
  inhibition: Active
[1]
  IC50: 0.72 µM
[2]
  IC50: 1.77 µM

## COc1ccccc1N1C(=O)CSC1c1cccs1 (stereo not drawn)
[1]
  IC50: > 50 µM
[2]
  IC50: > 50 µM

## O=C1CSC(c2cccc(Br)c2)N1c1ccccc1 (stereo not drawn)
[1]
  IC50: > 50 µM
[2]
  IC50: > 50 µM

## COc1ccccc1N1C(=O)CSC1c1cccc(C(=O)NCCc2ccc(Br)cc2)c1 (stereo not drawn)
[5]
  IC50: 0.01 µM
  inhibition: Dose-dependent effect
[6]
  Activity: inactive
[7]
  Activity: 42.4%
[8]
  Activity: inactive
[9]
  Activity: 96.5%
[10]
  Activity: Toxic
[3]
  IC50: < 0.05 µM
[11]
  Activity: Active
[12]
  Activity: Active
[13]
  Activity: Dose-dependent effect
[1]
  IC50: 0.21 µM
[14]
  Activity: Active
[2]
  IC50: 0.23 µM
[15]
  Activity: tde
[16]
  Activity: 48.34%
[17]
  Activity: Non-toxic

## COc1ccccc1N1C(=O)CSC1c1ccncc1 (stereo not drawn)
[1]
  IC50: > 50 µM
[2]
  IC50: > 50 µM

## COc1ccccc1N1C(=O)CSC1c1cccc(C(=O)N2CCCCC2)c1 (stereo not drawn)
[1]
  IC50: > 50 µM
[2]
  IC50: > 50 µM

## COc1ccc(CCNC(=O)c2cccc(C3SCC(=O)N3c3ccccc3OC)c2)cc1 (stereo not drawn)
[3]
  inhibition: Active
[1]
  IC50: 0.13 µM
[2]
  IC50: 0.05 µM

## COc1ccccc1N1C(=O)CSC1c1cccc(C(=O)NCCc2ccccc2Br)c1 (stereo not drawn)
[1]
  IC50: 8.52 µM
[2]
  IC50: 13.9 µM

## C=CCN(CC=C)C(=O)c1cccc(C2SCC(=O)N2c2ccccc2OC)c1 (stereo not drawn)
[1]
  IC50: > 50 µM
[2]
  IC50: > 50 µM

## COc1ccccc1N1C(=O)CSC1c1ccc(Br)cc1 (stereo not drawn)
[1]
  IC50: 48.5 µM
[2]
  IC50: > 50 µM

## COc1ccccc1N1C(=O)CSC1c1cccc(C(=O)NCCc2ccc(Cl)cc2)c1 (stereo not drawn)
[5]
  IC50: 0.01 µM
  inhibition: Dose-dependent effect
[3]
  IC50: < 0.05 µM
[1]
  IC50: 0.16 µM
[2]
  IC50: 0.18 µM

## COc1ccccc1N1C(=O)CSC1c1ccccc1 (stereo not drawn)
[1]
  IC50: > 50 µM
[2]
  IC50: > 50 µM

## COC(=O)c1cccc(C2SCC(=O)N2c2ccccc2OC)c1 (stereo not drawn)
[1]
  IC50: 0.29 µM
[2]
  IC50: 23.1 µM

## O=C1CSC(c2cccc(Br)c2)N1c1ccc(O)cc1 (stereo not drawn)
[1]
  IC50: > 50 µM
[2]
  IC50: > 50 µM

## CCN(CC)C(=O)c1cccc(C2SCC(=O)N2c2ccccc2OC)c1 (stereo not drawn)
[1]
  IC50: > 50 µM
[2]
  IC50: > 50 µM

## COc1ccccc1N1C(=O)CSC1c1cccc(F)c1 (stereo not drawn)
[1]
  IC50: > 50 µM
[2]
  IC50: > 50 µM

## COc1cccc(C2SCC(=O)N2c2ccccc2OC)c1 (stereo not drawn)
[1]
  IC50: > 50 µM
[2]
  IC50: > 50 µM

## COc1ccccc1N1C(=O)CSC1c1cccc(CBr)c1 (stereo not drawn)
[1]
  IC50: 14.4 µM
[2]
  IC50: > 50 µM

## O=C1CSC(c2cccc(Br)c2)N1c1ccccc1O (stereo not drawn)
[1]
  IC50: 13.7 µM
[2]
  IC50: 32.6 µM

## CN(C)c1ccccc1N1C(=O)CSC1c1cccc(Br)c1 (stereo not drawn)
[1]
  IC50: 37.6 µM
[2]
  IC50: > 50 µM

## COc1ccccc1N1C(=O)CSC1c1cccc(O)c1 (stereo not drawn)
[1]
  IC50: > 50 µM
[2]
  IC50: > 50 µM

## COc1cccc(N2C(=O)CSC2c2cccc(Br)c2)c1 (stereo not drawn)
[1]
  IC50: > 50 µM
[2]
  IC50: 47.5 µM
